Assay results from ChEMBL document CHEMBL1142562, “Four new neuroprotective dihydropyranocoumarins from Angelica gigas” (2005).

Assays:
Format in all cases: functional
Settings in all cases: read-out: Activity
[1] = Neuroprotective effect against glutamate-stimulated rat cortical cells assessed as cell viability at 1 uM after 1 hr by LDH assay relative to control
Method in brief: (§1)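 Mixed neuron–glia cortical cultures from Sprague-Dawley fetal rats (17-19 days old), matured ≥2 weeks and used at 17 days in vitro. Cultures were washed with DMEM and pretreated 1 h with compound in DMSO (0.1% final), then given 100 µM glutamate for 24 h. Viability was read as LDH efflux and expressed as % protection relative to control and glutamate-only cultures. Mean ± STD of three experiments, 5-6 cultures each.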

[2] = Neuroprotective effect against glutamate-stimulated rat cortical cells assessed as cell viability at 10 uM after 1 hr by LDH assay relative to control; method in brief: as §1
[3] = Neuroprotective effect against glutamate-stimulated rat cortical cells assessed as cell viability at 0.1 uM after 1 hr by LDH assay relative to control; method in brief: as §1

Row | Compound | viability at 1 µM [1] [%] | viability at 10 µM [2] [%] | viability at 0.1 µM [3] [%]
1 | C/C(=C\CO)C(=O)O[C@H]1Cc2cc3ccc(=O)oc3cc2OC1(C)C | 19.9 | 1.2 | 33.2
2 | C/C(=C\C(=O)O[C@H]1Cc2cc3ccc(=O)oc3cc2OC1(C)C)CO | 34.1 | 35.1 | 38.4
3 | C[C@@H]1O[C@]1(C)C(=O)O[C@H]1Cc2cc3ccc(=O)oc3cc2OC1(C)C | 52.5 | 49 | 70
4 | C[C@H]1O[C@@]1(C)C(=O)O[C@H]1Cc2cc3ccc(=O)oc3cc2OC1(C)C | 61.1 | 56.7 | 47.5
5 | N#Cc1cc2c(cc1[N+](=O)[O-])=NC(=O)C(=O)N=2 | 40.5 | 50.5 | 29
6 | NC(CCCP(=O)(O)O)C(=O)O (racemic) | 25 | 39 | 10
7 | CC1(C)Oc2cc3oc(=O)ccc3cc2C[C@@H]1O [DECURSINOL] | 69.6 | 40.7 | 33.4
8 | CC(C)=CC(=O)O[C@H]1Cc2cc3ccc(=O)oc3cc2OC1(C)C [DECURSIN] | 50 | 65.1 | 39
9 | C[C@]12N[C@H](Cc3ccccc31)c1ccccc12 [DIZOCILPINE] | 65 | 70 | 54
